Source: ChEMBL document CHEMBL1773050, “Identification of inhibitors that block vaccinia virus infection by targeting the DNA synthesis processivity factor D4” (J Med Chem, 2011)
In brackets after ≈: the same amount, converted by molar mass.

Columns and labels:
[1] = target: Uracil-DNA glycosylase (Vaccinia virus (strain Western Reserve) (VACV) (Vaccinia virus (strainWR))) (UniProt P04303); experiment: Binding affinity at Vaccinia virus WR strain D4 assessed as change in unfolding transition temperature at 50 uM by thermofluor method
Outline: (§1)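 Native D4 at 4 μM, His-tag removed and dialysed into buffer, was tested with or without 50 μM compound (final, 1% DMSO). Buffer was 25 mM Tris pH 7.2, 0.15 M NaCl, 5 mM ZnCl2, with Sypro Orange. Fluorescence was read from 25 to 80 °C at 1 °C/min. Tm is the unfolding midpoint, and ΔTm is Tm minus the DMSO mock. At least three independent experiments were run.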

BSC-1 = experiment: (§2) Cytotoxicity against african green monkey BSC1 cells infected with Vaccinia virus assessed as lactate dehydrogenase release after 20 hrs by microplate reader; assay type: cell-based; conditions: chlorocebus aethiops, bsc-1, 20 h
Outline: (§3)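 BSC-1 cells, seeded at 1 × 10^4 cells/well for 24 h, then received inhibitors at 2-fold serial dilutions in fresh medium with 1% DMSO for 20 h. LDH release into the medium was read at 492 nm after 30 min with reaction mixture in the dark. 2% Triton X-100 gave maximal release and 1% DMSO served as baseline. Triplicates were used, with three independent repeats, giving CC50.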

[2] = target: Uracil-DNA glycosylase (Vaccinia virus (strain Western Reserve) (VACV) (Vaccinia virus (strainWR))) (UniProt P04303); experiment: Binding affinity at Vaccinia virus WR strain D4 assessed as melting temperature at 50 uM by thermofluor method; outline: as §1
[3] = Selectivity index, CC50 for African green monkey BSC-1 cells to EC50 for Vaccinia virus; assay type: toxicity, cell-based; conditions: read-out: Ratio CC50/EC50
[4] = Solubility of the compound in phosphate buffer by chemiluminescence of total nitrogen contents; assay type: physicochemical
[5] = target: Uracil-DNA glycosylase (Vaccinia virus (strain Western Reserve) (VACV) (Vaccinia virus (strainWR)), UniProt P04303); experiment: Inhibition of Vaccinia virus WR strain processivity factor D4 interaction with A20 protein assessed as inhibition of E9 DNA polymerase-mediated DIG-dUTP incorporation into DNA strand by rapid plate assay; design: species or system Orthopoxvirus vaccinia
Outline: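 Annealed biotinylated primer/100-bp template was coated on streptavidin plates. Compounds were 2-fold serial dilutions in DMSO. After 37 °C for 30 min, DIG-ELISA was read at 405 nm and normalised to DMSO and EDTA controls. Triplicates were used across at least three experiments.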

Vaccinia virus = experiment: Antiviral activity against Vaccinia virus infected in BSC-1 cells by plaque reduction assay; assay type: functional, organism-based; conditions: Orthopoxvirus vaccinia
[6] = as §2; assay type: cell-based, BSC-1; conditions: chlorocebus aethiops, BSC-1 cells infected with Vaccinia virus; outline: as §3

Structure (SMILES) | ΔTm [1] | CC50 (BSC-1) | Tm [2] | selectivity ratio [3] | solubility ([4]; buffer) | IC50 [5] | EC50 (Vaccinia virus) | CC50 at 20 h [6] | solubility ([4]; phosphate buffer, read-out: solubility)
Cn1c(=O)n(C)c2cc(NS(=O)(=O)c3ccc(C(C)(C)C)cc3)c(NCc3ccccc3)cc21 | 10 °C | > 200 µM | 48.4 °C | > 10 | 0.9 µg/mL (≈ 1.88 µM) | 132 µM | 18.8 µM | – | –
CCOC(=O)c1cnc2c(ccc3ccccc32)c1Nc1ccc(N(C)C)cc1 | -1.5 °C | > 200 µM | 36.3 °C | – | – | 139 µM | – | – | –
CN(C)c1ccc(NC(=O)CSc2nc(-c3ccco3)cc(C(F)(F)F)n2)cc1 | -1.7 °C | 57.2 µM | 35.1 °C | 4 | – | 140 µM | > 200 µM | – | –
Oc1ccc(NCc2ccccc2OCc2ccccc2)cc1 | 14.9 °C | 175 µM | 53.3 °C | 25 | 1.1 µg/mL (≈ 3.6 µM) | 5.1 µM | 7.1 µM | – | –
COc1ccc(Nc2c(-c3cc(Br)ccc3O)nc3ncccn23)cc1OC | -0.1 °C | > 200 µM | 38.3 °C | 3 | – | 200 µM | 67.6 µM | – | –
COc1ccc(Nc2cc(C(=O)NCCCN3CCN(c4ccccc4F)CC3)c3ccccc3n2)c(OC)c1 | -3.6 °C | > 200 µM | 34.8 °C | 8 | – | > 200 µM | 25.8 µM | – | –
Cc1cc2n(n1)C(c1cc(C(C)(C)C)c(O)cc1O)Nc1ccccc1-2 (stereo unspecified) | 4.9 °C | 92.8 µM | 44.3 °C | 4 | 19.1 µg/mL (≈ 54.7 µM) | 138 µM | 21.5 µM | – | –
O=S(=O)(c1ccc(C2=CSC(Nc3ccc(F)cc3)N2CCCCCCO)cc1)N1CCCC1 (stereo unspecified) | -3.3 °C | > 200 µM | 35.1 °C | 63 | – | > 200 µM | 3.2 µM | – | –
CCOc1ccc2c(c1)C1CC=CC1[C@H](c1ccccc1Cl)N2 (stereo partly specified) | -5 °C | > 200 µM | 35.2 °C | 9 | – | 221 µM | 22.4 µM | – | –
COc1cc(NC(=O)c2cccc3c2C(=O)N(C2CCCCC2)C3)cc(OC)c1OC | -4.9 °C | > 200 µM | 33.2 °C | – | – | > 200 µM | > 200 µM | – | –
C=C(Cn1cc(C(=O)c2ccc(CC)cc2)c(=O)c2ccccc21)Nc1ccc(OC)c(OC)c1 | -3.2 °C | 52.9 µM | 35.4 °C | 0.3 | – | > 200 µM | > 200 µM | – | –
Cc1ccccc1Nc1c(-c2ccc(Br)cc2O)nc2sccn12 | -1.9 °C | 142 µM | 36.5 °C | 9 | – | > 200 µM | > 200 µM | – | –
COC(=O)CC1Oc2ccc(C)cc2-n2cc(-c3ccc(F)cc3)nc21 (stereo unspecified) | -6.6 °C | 84.1 µM | 32.2 °C | 0.4 | – | > 200 µM | > 200 µM | – | –
O=C1c2ccccc2-c2onc3c2C1C(NC1CCCCC1)C=C3NCCO (stereo unspecified) | – | – | – | – | – | 34.1 µM | – | 127 µM | 1.4 µg/mL (≈ 3.69 µM)
COc1ccc(/C=C/c2nc(-c3ccccc3O)n(-c3ccccc3)n2)cc1OC | -3.7 °C | 107 µM | 34.7 °C | 0.5 | – | > 200 µM | > 200 µM | – | –
Fc1ccc(Nc2c(-c3ccccn3)nc3ccc(Cl)cn23)cc1 | -3.7 °C | > 200 µM | 34.7 °C | 53 | – | > 200 µM | 3.8 µM | – | –
COc1ccc(Nc2nc(Nc3ccc(OC)cc3OC)nc(N3CCOCC3)n2)c(OC)c1 | -3.4 °C | 170 µM | 35 °C | – | – | > 200 µM | – | – | –
COc1ccc(C)cc1N(CC(=O)N1CCC(C)CC1)S(=O)(=O)c1ccc(C)cc1 | -4.8 °C | > 200 µM | 33.6 °C | – | – | 175 µM | – | – | –
Cc1ccnc(NC(c2ccccc2F)c2ccc3cccnc3c2O)c1 (stereo unspecified) | -2 °C | > 200 µM | 36.4 °C | 69 | – | 157 µM | 2.9 µM | – | –
COc1cc(-c2nc(-c3ccccc3)c(-c3ccc(Br)cc3)[nH]2)cc(OC)c1O | 4.6 °C | 57.2 µM | 43 °C | 3 | 1.4 µg/mL (≈ 3.1 µM) | 91.2 µM | 16.7 µM | – | –
COc1ccc(OCCn2c(NC(=O)c3ccc(OC)cc3)nc3ccccc32)cc1 | -4.1 °C | 23.2 µM | 34.3 °C | 0.5 | – | 169 µM | 47.9 µM | – | –
COc1cc(-c2nc3ccc(Cl)cn3c2Nc2ccc3c(c2)OCCO3)ccc1O | -1.5 °C | > 200 µM | 36.9 °C | 18 | – | > 200 µM | 10.8 µM | – | –
CCOc1ccccc1C(=O)Nc1ccc2nc3c(c(Nc4ccc(OC)c(OC)c4)c2c1)CCCC3 | -2.1 °C | 73.7 µM | 36.3 °C | 11 | – | 106 µM | > 200 µM | – | –
COc1ccc(NCc2nc3ccccc3n2CCOc2ccc(C)cc2)cc1 | -3.2 °C | 121 µM | 35.2 °C | 22 | – | > 200 µM | 5.5 µM | – | –
Oc1ccc(Cl)cc1Sc1cc(Cl)ccc1O [FENTICLOR] | – | – | – | – | – | 38.5 µM | 18.7 µM | – | –
COc1ccc(N2CCN(Cc3nc4c(c(=O)[nH]c(=O)n4C)n3Cc3ccc(Cl)cc3)CC2)cc1 | -2.5 °C | 92.8 µM | 35.9 °C | 0.4 | – | > 200 µM | > 200 µM | – | –
OC1COc2ccc(-c3cc(-c4ccc(F)cc4)c4c(n3)-c3cc(Cl)ccc3OC4)cc2N1 (stereo unspecified) | -3.5 °C | > 200 µM | 34.9 °C | 3 | – | > 200 µM | 74.6 µM | – | –
Cc1ccc2oc(-c3ccc(Cl)cc3)c(O)c(=O)c2c1 | -2 °C | > 200 µM | 36.4 °C | – | – | 195 µM | – | – | –
